Source: PubChem BioAssay
HCV NS3 hel inh = blocks Hepatitis C virus NS3 helicase unwinding | NS3 helicase DNA unwinding, Cy5 molecular beacon fluorescence | inhibition, % at 10.9 µM | hit rate 0.56% among 290,000 | AID 1800;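 active = inhibition above the mean of all tested compounds plus 3 SD, set per campaign, cut at about 35% in these data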
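test system = hepatitis C virus NS3 helicase domain fragment enzyme | reagent = annealed dual-labelled DNA beacon duplex, ATP-started | times = 1 h at 25 °C | detection = Cy5 fluorescence, 0 and 60 min reads | read-out basis = percent inhibition from t60/t0 fluorescence ratio | control set = DMSO and thioflavine S | replication = one well per compound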
GPR7 antagonist = human neuropeptides B/W receptor 1 antagonism | P48145 | GPR7-expressing cells, fluorescence antagonist assay | inhibition, % at 4.4 µM | hit rate 1.1% among 290,000; in the data active = inhibition above about 16%, passing the limit was not always enough;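 note: cells stimulated with the agonist NPW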
FID counter = fluorescent intercalator displacement, NS3 helicase counter-screen; DNA fluorescent intercalator displacement, fluorescence; inhibition, % at 7.9 µM; hit rate 0.17% among 290,000; AID 1845; in the data active = inhibition above about 37%;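 note: higher means more ethidium bromide displaced from hairpin DNA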
core dimer inh = blocks dimerization of HCV core protein | TR-FRET GST/Flag-core106 dimerization, 1536-well | inhibition, % at 5 µM | hit rate 0.33% among 300,000 | AID 1899;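 active = inhibition above the mean of all tested compounds plus 3 SD, set per screening campaign, cut at about 45% in these data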
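Assay system – GST-tagged and Flag-tagged HCV core protein residues 1-106 · Quantity – core106 proteins, GST 13.5 nM and Flag 17 nM · Benchmarks – unlabelled core106 and no-GST-core106 wells · Read-out basis – percent inhibition of core106 dimerization signal · Detection – time-resolved FRET, ex 340 nm, em 617 and 671 nm · Schedule – 4 h at 22.5 °C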
pCIP destab = lowers stability of the mouse p/CIP coactivator protein | F442A p/CIP-EGFP cells, EGFP fluorescence, 16 h | decrease of EGFP signal, % at 10 µM | hit rate 0.01% among 290,000;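 active = EGFP signal decrease of at least 30% at 10 µM or well 3 SD below plate mean, unless failing retest; inactive = the rest, including hits failing retest or dose response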
Large screens that a line does not name were inactive. In the library only some 1.9% were active in any assay of this set; here they are far more common.

Cc1c(CN2CCC(n3nccc3NC(=O)C3CCOC3)CC2)[nH]c2ccccc12 (configuration not stated)	none (no result: core dimer inh)
CC1CCc2c(sc(NC(=O)COC(=O)c3ccc(NC(=O)CC#N)cc3)c2C#N)C1 (configuration not stated)	none (no result: HCV NS3 hel inh, GPR7 antagonist, FID counter, pCIP destab)
Cc1ccc(-c2noc(CCC(=O)NCCCN3CCN(c4cccc(Cl)c4)CC3)n2)cc1	GPR7 antagonist 19.0
CC(C)N1CCN(Cc2ccsc2)CC1CCO (configuration not stated)	none
O=C(NC1CCCCC1)c1cc([N+](=O)[O-])ccc1N1CCCC1	none
O=C(O)CC(NC(=O)c1ccncc1)c1ccccc1 (configuration not stated)	none
CC(CN1CCOCC1)OC(=O)COc1ccc(F)cc1 (configuration not stated)	none
N/C(=N\c1nc2c(c(=O)[nH]1)CCC2)Nc1ccccc1	none
CCCCNC(=S)NCC(c1ccccc1)c1c[nH]c2ccccc12 (configuration not stated)	none
COc1cc2c(c(OC)c1O)C(=O)CO2	none
Oc1cccc2ccc[n+](CC(O)Cn3c4ccccc4c4ccccc43)c12 (configuration not stated)	FID counter 39.0
CCCCN(CCCC)CC(O)COc1ccccc1C(=O)Nc1ccccc1 (configuration not stated)	GPR7 antagonist 19.8
Cc1ccc(C(=O)N[C@H](C(=O)OCc2cc(=O)n3c(n2)sc2ccccc23)C(C)C)cc1	none
O=S(=O)(Nc1ncnc2sc3c(c12)CCC3)c1ccc(Cl)s1	core dimer inh 46.6
NS(=O)(=O)c1ccc(CCNC(=O)COc2ccc3c4c(c(=O)oc3c2)CCC4)cc1	FID counter 87.6
CC(C)(C)Cc1nnc(NC(=O)Cc2cccs2)s1	core dimer inh 51.4
O=[N+]([O-])c1ccc(NCCCNS(=O)(=O)c2ccc(Cl)cc2)c(Cl)c1	GPR7 antagonist 54.1
Cc1ccc(-c2cc(C(=O)Nc3ccccn3)c3ccccc3n2)o1	core dimer inh 64.3
COc1ccc(NC(=O)CSc2nnc(Cc3cccs3)n2C)cc1	none (no result: HCV NS3 hel inh, GPR7 antagonist, FID counter, pCIP destab)
CCc1cc2cc(C(=O)N3CCN(c4ccccc4)CC3)sc2s1	none
COc1ccc(CN2CCN(Cc3cc4ccccc4o3)CC2CCO)cc1C (configuration not stated)	none
C#CCOCCOCCOCCNc1nc(N2CCN(C(=O)[C@H](Cc3ccc(O)cc3)n3cc([C@@H](N)C(C)CC)nn3)CC2)nc(N2CCN(C(=O)[C@H](CCCCN)n3cc([C@@H](N)CO)nn3)CC2)n1 (some centres not stated)	FID counter 44
O=C(CCN1C(=O)/C(=C/c2ccccc2F)SC1=S)NCCCn1ccnc1	none
COc1ccc2[nH]cc(S(=O)(=O)c3ccc(C)cc3)c2c1	none
CCOC(=O)CSc1c(-c2ccc(Cl)cc2)[nH]c2ccccc12	none
CC(=O)N1CCN(c2ccc([N+](=O)[O-])cc2)CC1	none
O=C(C[n+]1cc(-c2ccc(Cl)cc2)n2c1CCCCC2)c1ccccc1	none
Cc1oc2ccc(NS(=O)(=O)c3ccc(C(C)(C)C)cc3)cc2c1C(=O)Nc1ccccc1	core dimer inh 53.6
COc1ccc(OC)c(C(c2nnnn2Cc2ccco2)N2CCN(C)CC2)c1 (configuration not stated)	none
C1=C(CCNc2ncnc3c2[nH]c2ccccc23)CCCC1	GPR7 antagonist 41
O=C(C1CCCN(c2ncnc3c2nc2n3CCCCC2)C1)N1CCN(c2ccccc2F)CC1 (configuration not stated)	none
COc1cc(CNCCCN2CCOCC2)cc(Br)c1OCc1ccc(Cl)cc1	GPR7 antagonist 58.8, FID counter 41.5
CCN(C(=O)CN1C(=O)S/C(=C\C=C\c2ccccc2)C1=O)C1CCS(=O)(=O)C1 (configuration not stated)	core dimer inh 46
Cc1onc(-c2ccccc2)c1C(=O)Nc1sc2c(c1C(N)=O)CCC2	core dimer inh 61.5
CCN(c1ccccc1)S(=O)(=O)c1ccc(OC)c(NC(=O)CCc2nc3ccccc3c(=O)[nH]2)c1	none (no result: HCV NS3 hel inh, GPR7 antagonist, FID counter, pCIP destab)
O=C(Nc1ccc(S(=O)(=O)Nc2ccccc2)cc1)c1ccc(CN2CCOCC2)cc1	GPR7 antagonist 50.5
CC1CCCCC12NC(=O)N(CC(=O)Nc1sc3c(c1C(N)=O)CCC3)C2=O (configuration not stated)	core dimer inh 69.3
Cc1cc2c(cc1C)CN(c1ccccc1)C2	none
N#Cc1ccc(C23CC4(C2)[C@H](CN(P(=O)(c2ccccc2)c2ccccc2)[C@@H]4c2ccccc2)C3c2ccc(Cl)nc2)cc1 (some centres not stated)	core dimer inh 53 (no result: HCV NS3 hel inh, GPR7 antagonist, FID counter)
C/C=C/C=C/C(=O)N1CC2(CC(c3cccc(NC(=O)/C=C/C)c3)=NO2)C[C@@H]1C(N)=O (some centres not stated)	core dimer inh 47.3 (no result: HCV NS3 hel inh, GPR7 antagonist, FID counter)
COc1ccc(CCNC(=O)c2ccc3c(c2)OCO3)cc1	none
